In ChEMBL document CHEMBL2311301, “Design, synthesis and characterization of novel 1,2-benzisothiazol-3(2H)-one and 1,3,4-oxadiazole hybrid derivatives: potent inhibitors of Dengue and West Nile virus NS2B/NS3 proteases” (Bioorg Med Chem, 2013) one finds inhibition, IC50 and Ki data, which are given here for 24 compounds.

The test system of assay [1] is West Nile virus. In words: Inhibition of WNV NS2B/NS3 protease using Bz-Nle-Lys-Arg-Arg-AMC as substrate at 10 uM by spectrofluorometric analysis relative to control. The essentials: (§1)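 Protease (DENV2 NS2B-NS3pro 25 nM; WNV NS2B-NS3pro with 5-residue linker 28 nM) incubated with inhibitor in DMSO, 15 min at 37 °C, in 200 mM Tris·HCl pH 9.5, 6 mM NaCl, 30% glycerol. Reaction started with 5.0 μM substrate. AMC release read at ex 380/em 460 nm. No-protease background subtracted; no-inhibitor control taken as 100%. Triplicates.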

In assay [2] the test system is West Nile virus. Kind of assay: Inhibition of WNV NS2B/NS3 protease using Bz-Nle-Lys-Arg-Arg-AMC as substrate at 25 uM by spectrofluorometric analysis relative to control. A digest of the protocol: as §1
In assay [3] the test system is dengue virus type 2. In words: Inhibition of DENV2 NS2B/NS3 protease expressed in Escherichia coli Top 10 F' using Bz-Nle-Lys-Arg-Arg-AMC as substrate at 25 uM by spectroflorometer analysis relative to control. The essentials: as §1
Assay [4] concerns dengue virus type 2. In words: Inhibition of DENV2 NS2B/NS3 protease expressed in Escherichia coli Top 10 F' using Bz-Nle-Lys-Arg-Arg-AMC as substrate at 10 uM by spectroflorometer analysis relative to control. The essentials:
as §1

Assay [5] in a line: Inhibition of WNV NS2B/NS3 protease using Bz-Nle-Lys-Arg-Arg-AMC as substrate by spectrofluorometric analysis relative to control. Also on record: species or system West Nile virus. The essentials: (§2)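 IC50 run in the same single-point format (DENV2 protease 25 nM, WNV protease 28 nM; 15 min preincubation at 37 °C, pH 9.5 Tris buffer, 5.0 μM substrate, fluorescence ex 380/em 460 nm). Twelve inhibitor levels from 10 nM to 25 μM. IC50 from a sigmoidal fit of activity relative to the no-inhibitor control. Triplicates.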

Assay [6] can be described thus: Inhibition of DENV2 NS2B/NS3 protease expressed in Escherichia coli Top 10 F' using Bz-Nle-Lys-Arg-Arg-AMC as substrate by spectroflorometer analysis relative to control. Also on record: species or system dengue virus type 2. A digest of the protocol: as §2
The nature of assay [7]: Competitive inhibition of DENV2 NS2B/NS3 protease expressed in Escherichia coli Top 10 F' using Bz-Nle-Lys-Arg-Arg-AMC as substrate by Michaelis-Menten equation analysis. Further details: species or system dengue virus type 2. A digest of the protocol: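 DENV2 NS2B-NS3pro construct (NS2B hydrophilic cofactor joined to NS3 protease via Q-R), 25 nM, in 200 mM Tris·HCl pH 9.5, 6 mM NaCl, 30% glycerol, 0.1% CHAPS at 37 °C. Inhibitor at 0, 1.0, 3.0 and 5.0 μM; substrate 0-50 μM; started with enzyme. Initial rates from AMC fluorescence (ex 380/em 460 nm) every 1.5 min, under 5% conversion. Duplicates, repeated three times. Ki from secondary plot of Km,app against inhibitor.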

Turning to `O=c1c2ccccc2sn1C(Cc1ccccc1)c1nnc(-c2cccc(F)c2)o1` (centres undefined), the inhibition in assay [1] amounted to 30.4%; in assay [2], 38.9%; in assay [3], 50.9%; in assay [4], 39%.
In the same order, the values of `COc1ccc(Cc2nnc(C(C)n3sc4ccccc4c3=O)o2)cc1` (centres undefined) are 4.17%, 9.79%, 17.8% and 8.08%.
Consider `COc1ccc(Cc2nnc(C(Cc3ccccc3)n3sc4ccccc4c3=O)o2)cc1` (centres undefined), for which the inhibition amounted to 24.2% in assay [1], 34.9% in assay [2], 38.6% in assay [3] and 28.5% in assay [4].
In the same order, the values of `O=c1c2ccccc2sn1Cc1nnc(Cc2ccccc2)o1` are 8.27%, 14.7%, 16.4% and 3.56%.
As to `O=c1c2ccccc2sn1Cc1nnc(-c2cccc(F)c2)o1`, the inhibition in assay [1] is 7.68%; in assay [2], 10.1%; in assay [3], 9.11%; in assay [4] it was 3.24%.
In the same order, the values of `COc1ccc(Cc2nnc(Cn3sc4ccccc4c3=O)o2)cc1` are 5.96%, 8.68%, 7.9% and 5.27%.
On to `O=c1c2ccccc2sn1C(Cc1ccccc1)c1nnc(-c2cccc(Cl)c2)o1` (centres undefined), for which the inhibition in assay [1] stood at 29%; in assay [2], 43.1%; in assay [3], 42.1%; in assay [4], 34.3%.
In the same order, the values of `CCc1nnc(C(Cc2ccccc2)n2sc3ccccc3c2=O)o1` (centres undefined) are 25.1%, 44.3%, 34.2% and 22.5%.
In the same order, the values of `CCOc1ccc(-c2nnc(C(Cc3ccccc3)n3sc4ccccc4c3=O)o2)cc1` (centres undefined) are 56.1%, 71.8%, 61.3% and 40.6%.
In the same order, the values of `O=c1c2ccccc2sn1C(Cc1cccc(F)c1)c1nnc(-c2cccc(Cl)c2)o1` (centres undefined) are 27.4%, 35.6%, 31.6% and 16%.
As to `O=c1c2ccccc2sn1C(Cc1ccccc1)c1nnc(-c2ccc(Cl)cc2)o1` (centres undefined), the inhibition in assay [1] came out at 53.5%; in assay [2], 63.2%; in assay [3], 70.5%; in assay [4] it was 53.2%.
In the same order, the values of `CCCc1nnc(C(Cc2ccccc2)n2sc3ccccc3c2=O)o1` (centres undefined) are 34.9%, 46.2%, 36.7% and 25.6%.
In the same order, the values of `O=c1c2ccccc2sn1C(CCc1ccccc1)c1nnc(-c2cccc(Cl)c2)o1` (centres undefined) are 23.9%, 33.9%, 35% and 26.1%.
In the same order, the values of `O=c1c2ccccc2sn1C(Cc1ccccc1)c1nnc(-c2ccncc2)o1` (centres undefined) are 63.1%, 72.7%, 70.9% and 62.4%.
Take `O=c1c2ccccc2sn1C(Cc1ccccc1)c1nnc(-c2ccco2)o1` (centres undefined): the inhibition was 44.3% in assay [1], 57.7% in assay [2], 64.7% in assay [3] and 52.3% in assay [4].
Turning to `Cc1nnc(C(Cc2ccccc2)n2sc3ccccc3c2=O)o1` (centres undefined), the inhibition came to 22.3% in assay [1], 40.4% in assay [2], 31.6% in assay [3] and 20% in assay [4].
In the same order, the values of `O=c1c2ccccc2sn1C(Cc1ccccc1)c1nnc(-c2cccs2)o1` (centres undefined) are 43.7%, 59.7%, 69.8% and 52.3%.
Turning to `COc1ccc(-c2nnc(C(Cc3ccccc3)n3sc4ccccc4c3=O)o2)cc1` (centres undefined), the inhibition in assay [1] is 68.6%; in assay [2], 73.4%; in assay [3], 80%; in assay [4] it was 65.5%. Further, the figures for the IC50 in assay [5] and in assay [6] were 4.22 µM and 3.75 µM, respectively. Besides, in assay [7], the Ki is 3.61 µM.
`O=c1c2ccccc2sn1C(Cc1ccccc1)c1nnc(-c2cccnc2)o1` (centres undefined): the inhibition in assay [1] was determined as 55.8%; in assay [2], 62.5%; in assay [3] it was 70%; in assay [4], 58.1%.
With `N#Cc1ccc(-c2nnc(C(Cc3ccccc3)n3sc4ccccc4c3=O)o2)cc1` (centres undefined), the inhibition in assay [1] stood at 63.6%; in assay [2], 70.9%; in assay [3], 72.9%; in assay [4] it was 63.9%.
In the same order, the values of `O=c1c2ccccc2sn1C(Cc1ccccc1)c1nnc(Cc2ccccc2)o1` (centres undefined) are 20.5%, 30.1%, 31.2% and 22.4%.
`O=c1c2ccccc2sn1C(Cc1ccccc1)c1nnc(-c2ccc(F)cc2)o1` (centres undefined): the inhibition in assay [1] came out at 51.1%; in assay [2], 59.1%; in assay [3] it was 75.7%; in assay [4] it was 60.3%.
In the same order, the values of `O=c1c2ccccc2sn1Cc1nnc(-c2cccc(Cl)c2)o1` are 6.15%, 9.15%, 16.7% and 5.21%.
In the case of `O=c1c2ccccc2sn1C(Cc1ccccc1)c1nnc(-c2ccccc2)o1` (centres undefined), the inhibition in assay [1] turned out to be 51.7%; in assay [2], 64.1%; in assay [3], 69.2%; in assay [4], 56.7%.

Usually inhibition stands for the change of the read-out against control, counted positive when it falls. A high value points to a response far below the control. As a reminder, the IC50 is the concentration that gives 50% inhibition. Read a low IC50 as greater potency in that assay. One may read the Ki as the equilibrium dissociation constant of an inhibitor or competing ligand from its target. Higher therefore signals weaker binding.
